Screens deposited in PubChem by several laboratories.
CSN inh = inhibitors of CSN-mediated cullin deneddylation, primary screen, biochemical, fluorescence polarization, uHTS; COP9 signalosome complex subunit 5 (Homo sapiens), Q92905; Purified CSN, SCF-Nedd8-OG deneddylation; 360,000 compounds, 0.38% hits; inhibition, % at 12.5 µM;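 active means pattern-corrected inhibition above about 35%, with an unprinted fluorescence ratio check between 0.5 and 1.5, limit read from the data, passing the limit was not always enough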
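Assay system: Purified human Csn5 enzyme expressed in HEK293T cells | Amount: Enzyme 0.24 nM | Measured by: Fluorescence polarization readout | Medium: Tris/NaCl/DTT buffer, pH 7.5 | Compound dosing: One concentration, 12.5 µM, 0.25% DMSO | Times: 90 min incubation of compound, enzyme and substrate at room temperature | Control set: no-enzyme wells high, enzyme-with-substrate wells low | Read-out: % inhibition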
IDE cell inh = human IDE inhibitors in live cells, primary screen, fluorescence polarization, HEK cells, FAbetaB substrate; Insulin-degrading enzyme (Homo sapiens), P14735; FAbetaB cleavage; inhibition, % at 5.59 µM; 320,000 compounds, 0.41% hits; AID 434962, 2010;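 active means percent inhibition above the average of all tested compounds plus 3 SD, set per screening campaign, cut at about 16% in these data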;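 further: IDE supplied by intact live HEK cells; FP after avidin binding of uncleaved biotin substrate so inhibition keeps polarization high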
TPT1 inhibitor = Candida albicans TPT1 enzyme inhibitors, primary screen, biochemical, fluorescence polarization | tRNA 2'-phosphotransferase TPT1 (Candida albicans SC5314) | inhibition, % at 5 µM | recombinant caTPT1, FP RNA substrate dephosphorylation | 300,000 compounds, 0.81% hits;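 active means inhibition above the mean of all tested compounds plus 3 SD, set per screening campaign, cut at about 24% in these data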
IDE act = human IDE activators in live cells, primary screen, fluorescence polarization, HEK cells, FAbeta-B substrate. Insulin-degrading enzyme (Homo sapiens), P14735. FAbeta-B cleavage; 0% vehicle, 100% cell-free pure enzyme wells. activation, % at 5.96 µM. 340,000 compounds, 0.073% hits. AID 493087, 2011;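 active means activation above the mean of all tested compounds plus 3 SD, set per screening campaign, cut at about 17% in these data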
HNF4A DNA FP = change in binding of human HNF4A to DNA, primary screen, biochemical, fluorescence polarization, FITC-DNA | Hepatocyte nuclear factor 4-alpha (Homo sapiens), P41235 | 1 h | activity change, % at 10 µM | 360,000 compounds, 0.3% hits | AID 1224865, 2016; in the data active means activity change above about 30%, passing the limit was not always enough
Target sequence (P41235 whole entry, looked up): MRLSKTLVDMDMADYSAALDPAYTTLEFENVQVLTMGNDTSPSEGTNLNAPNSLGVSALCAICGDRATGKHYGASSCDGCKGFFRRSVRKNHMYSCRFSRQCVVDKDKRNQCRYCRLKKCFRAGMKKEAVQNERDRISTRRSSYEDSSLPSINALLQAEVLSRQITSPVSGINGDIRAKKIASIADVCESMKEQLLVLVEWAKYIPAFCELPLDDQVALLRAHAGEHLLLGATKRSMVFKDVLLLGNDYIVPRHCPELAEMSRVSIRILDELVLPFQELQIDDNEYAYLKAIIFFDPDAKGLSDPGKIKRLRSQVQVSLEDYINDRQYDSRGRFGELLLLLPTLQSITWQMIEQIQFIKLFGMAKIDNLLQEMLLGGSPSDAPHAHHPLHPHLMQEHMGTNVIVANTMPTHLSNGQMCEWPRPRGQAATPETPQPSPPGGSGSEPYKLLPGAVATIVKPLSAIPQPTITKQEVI
caTPT1 confirm = Candida albicans TPT1 inhibitors, confirmation, biochemical, fluorescence polarization, triplicate | inhibition, % at 5 µM | recombinant caTPT1, RNase T1 coupled | 2,400 compounds, 74% hits | shares compounds with TPT1 inhibitor | AID 2149, 2009;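 active means inhibition above the primary screen limit, the mean inhibition of all tested compounds plus 3 SD, cut at about 25% in these data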
RNase T1 counter = RNase T1 inhibitors, counter-screen for TPT1 inhibitor project, biochemical, fluorescence polarization. shares compounds with TPT1 inhibitor. RNase T1 cleavage, 1536-well. 2,400 compounds, 83% hits. inhibition, % at 5 µM;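 active means inhibition above the solvent-only control well mean plus 3 SD, limit set per screening run, cut at about 23% in these data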;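 further: inhibitors block cleavage so intact labeled substrate keeps polarization high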
Large screens that a line does not name were inactive (follow-up assays come after a bar, where shown). An excerpt weighted towards active compounds, which were near 1.4% of everything screened.

CC1(C)CC(NNCCC#N)=CC(=[N+]2CCCC2)C1	TPT1 inhibitor 49 | caTPT1 confirm 54 | RNase T1 counter 69
CCOC(=O)c1[nH]c(C)c(C(=O)Nc2ccc(C)c(Cl)c2)c1C	TPT1 inhibitor 28 | caTPT1 confirm inactive | RNase T1 counter inactive
N#Cc1ccccc1Cn1cc(/C=N/Nc2ccc([N+](=O)[O-])cn2)c2ccccc21	TPT1 inhibitor 37 | caTPT1 confirm 82 | RNase T1 counter 89
O=[N+]([O-])c1ccc(NN=Cc2ccccc2)nc1	none (no result: IDE cell inh, TPT1 inhibitor)
Cc1ccc(C(=O)O)cc1-c1ccc(/C=C2\SC(=O)N(CC(=O)Nc3ccccc3)C2=O)o1	none
COc1cc(/C=C2\SC(=Nc3ccccc3OC)NC2=O)ccc1O	none
N#Cc1cc(NC(=O)c2ccc(F)cc2)c(=O)n2c1[nH]c1ccccc12	TPT1 inhibitor 28 (no result: CSN inh, IDE act, HNF4A DNA FP) | caTPT1 confirm 30 | RNase T1 counter 38
O=C(CNC(=O)c1ccc(S(=O)(=O)N2CCCC2)cc1)N/N=C/c1ccccc1Cl	none
NS(=O)(=O)c1ccc(-c2ccc(/C=C3\NC(=S)NC3=O)o2)cc1	TPT1 inhibitor 45, HNF4A DNA FP 36 | caTPT1 confirm 70 | RNase T1 counter 80
COc1ccccc1S(=O)(=O)N1CCNC(=O)C1	none (no result: TPT1 inhibitor)
CC(C)CN=Cc1c(O)c([N+](=O)[O-])cc2oc3c(c12)CCCC3	none
C[C@]12C=CC(=O)C=C1CC[C@@H]1C2=CC[C@]2(C)[C@@H](C(=O)CN3CCN(c4cc(N5CCCC5)nc(N5CCCC5)n4)CC3)CC[C@@H]12	TPT1 inhibitor 31 | caTPT1 confirm 29 | RNase T1 counter 41
O=C(Nc1ccccc1)c1ccc(F)c(S(=O)(=O)N2CCOCC2)c1	none
COc1ccc(-n2nc(C(=O)NCC(=O)NCCC3=CCCCC3)c3ccccc3c2=O)cc1	none
N#C/C(=C/c1ccc(N2CCOCC2)o1)c1ccc(Cl)cc1	TPT1 inhibitor 163 | caTPT1 confirm 165 | RNase T1 counter 155
CCOCC(=O)Nc1ccc([N+](=O)[O-])cc1OC	TPT1 inhibitor 36 | caTPT1 confirm inactive | RNase T1 counter inactive
CC1(C(=O)NCc2ccccc2)CSCC(=O)N1C1CC1 (stereo not drawn)	none (no result: IDE cell inh, TPT1 inhibitor, IDE act)
COc1cc(C2C(C#N)=C(N)N(c3ccc(F)cc3)C3=C2S(=O)(=O)CC3)ccc1O (stereo not drawn)	TPT1 inhibitor 32 | caTPT1 confirm inactive | RNase T1 counter 26
C=Cc1ccc(Cn2c(C)c(C(=O)NCc3ccccc3C(F)(F)F)sc2=O)cc1	none (no result: IDE cell inh, TPT1 inhibitor, IDE act)
Cc1ccccc1-n1c(C)cc(/C=N/Nc2ccc([N+](=O)[O-])cn2)c1C	TPT1 inhibitor 38 | caTPT1 confirm 41 | RNase T1 counter 56
Cc1cc(C)cc(Nc2ccc(C(=O)O)cc2N)c1	TPT1 inhibitor 29 | caTPT1 confirm inactive | RNase T1 counter inactive
C/C(=N/NC(N)=S)c1cc2ccc(O)cc2oc1=O	TPT1 inhibitor 25 | caTPT1 confirm 90 | RNase T1 counter 97
CCOc1ccc2oc(C(=O)N3CCN(c4ccccn4)CC3)c(C)c2c1	none (no result: IDE cell inh, TPT1 inhibitor)
CCCN(C(=O)Cc1ccc(S(=O)(=O)N2CCOCC2)s1)c1c(N)n(Cc2ccccc2)c(=O)[nH]c1=O	none
CCc1ccc(S(=O)(=O)Nc2ccc(O)c3c(=O)cc(-c4ccccc4Cl)oc23)cc1	none
COc1ccc(C2(c3ccc(OC)cc3)NC(=O)N(CC(=O)Nc3ccc(OC)c(OC)c3)C2=O)cc1	none
CCSc1ncc(/C=N/Nc2ccc([N+](=O)[O-])cc2)n1C	TPT1 inhibitor 56 | caTPT1 confirm 57 | RNase T1 counter 66
C#CCOCCOCCOCCNc1nc(N2CCN(C(=O)CCCCCCCCCCNC(=O)[C@H](CCCCN)n3cc(CCO)nn3)CC2)nc(N2CCN(C(=O)CCCCCCCCCCNC(=O)[C@@H]([C@H](C)O)n3cc(C)nn3)CC2)n1	none
